Assay results: ChEMBL document CHEMBL3627690, “Scaffold-Hopping and Structure-Based Discovery of Potent, Selective, And Brain Penetrant N-(1H-Pyrazol-3-yl)pyridin-2-amine Inhibitors of Dual Leucine Zipper Kinase (DLK, MAP3K12)” (J Med Chem, 2015)
pIC50: −log10 of the molar value. Activity calls are given as the source filed them. The rule behind the calls is not given here.

Columns and labels:
Rattus norvegicus [1] = assay: Free clearance in […] rat at 0.4 or 1 mg/kg, iv and 1 or 5 mg/kg, po; format: ADME, organism-based; details: in vivo
Method in brief: (§1)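 Rat PK used iv dosing at 0.4 or 1 mg/kg in 60% PEG solution and po dosing at 1 or 5 mg/kg as an aqueous 1% methylcellulose suspension. Free clearance is CL/fu, where fu is the fraction unbound in plasma.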

[2] = target: Phosphorylase b kinase gamma catalytic chain, liver/testis isoform (Homo sapiens) (UniProt P15735); assay: Inhibition of PhKgamma2 (unknown origin) at 1 uM by FRET method
Method in brief: (§2)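 Single-point screen at 1 uM against a panel of 58 representative kinases. Readout was labeled-peptide phosphorylation by FRET (Z′-LYTE), using the vendor's protocols.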

[3] = target: Mitogen-activated protein kinase kinase kinase 10 (Homo sapiens, UniProt Q02779); assay: Inhibition of MLK2 (unknown origin) by FRET method
Method in brief: (§3)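 Biochemical IC50 determination from a 10-point dose-response in an enzymatic Z′-LYTE assay. Labeled-peptide phosphorylation was read by FRET under the vendor's protocols.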

[4] = target: Receptor tyrosine-protein kinase erbB-2 (Homo sapiens) (UniProt P04626); assay: Inhibition of ErbB2 (unknown origin) at 1 uM by FRET method
Method in brief: (§4)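 SelectScreen panel of 58 kinases, each tested at a single 1 µM compound concentration. Read-out was Z′-LYTE FRET of labeled peptide phosphorylation, run by the vendor's protocols, reported as percent inhibition.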

[5] = AUC (0 to 6 h) in mouse at 50 mg/kg, po; format: ADME, organism-based; design: dose 50 mg/kg, time < 6 hr, route oral; details: in vivo
Method in brief: (§5)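 C57/Bl6 mice were given a single 50 mg/kg oral dose as an MCT suspension. Plasma was sampled over 0–6 h for Cmax, Tmax and AUC0–6h.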

[6] = target: Casein kinase I isoform gamma-2 (Homo sapiens) (UniProt P78368); assay: Inhibition of CK1gamma2 (unknown origin) at 1 uM by FRET method; method in brief: as §4
[7] = Half life in […] rat at 0.4 or 1 mg/kg, iv and 1 or 5 mg/kg, po; format: ADME, organism-based; details: in vivo; method in brief: as §1
human MDR1 = assay: Permeability across apical to basolateral side in MDCK cells transfected with human MDR1 at 5 uM by LC-MS/MS analysis; details: dog
[8] = Cmax in mouse at 50 mg/kg, po; format: ADME, organism-based; design: dose 50 mg/kg, route oral; details: in vivo; method in brief: as §5
[9] = target: Rho-associated protein kinase 1 (Homo sapiens) (UniProt Q13464); assay: Inhibition of ROCK1 (unknown origin) at 1 uM by FRET method; method in brief: as §2
[10] = target: Ribosomal protein S6 kinase beta-1 (Homo sapiens) (UniProt P23443); assay: Inhibition of p70S6K (unknown origin) at 1 uM by FRET method; method in brief: as §2
[11] = target: Insulin-like growth factor 1 receptor (Homo sapiens) (UniProt P08069); assay: Inhibition of IGF1R (unknown origin) at 1 uM by FRET method; method in brief: as §4
[12] = target: Epidermal growth factor receptor (Homo sapiens) (UniProt P00533); assay: Inhibition of EGFR (unknown origin) at 1 uM by FRET method; method in brief: as §4
Rattus norvegicus [13] = assay: Dose normalized free AUC in rat at 0.4 or 1 mg/kg, iv and 1 or 5 mg/kg, po; details: in vivo
[14] = target: Cyclin-dependent kinase 1/cyclin B1 (Homo sapiens) (UniProt P06493+P14635); assay: Inhibition of CDK1/cyclinB (unknown origin) at 1 uM by FRET method; format: protein-complex assay; method in brief: as §4
[15] = target: T1, Mitogen-activated protein kinase kinase kinase 12 (Homo sapiens) (UniProt Q12852); assay: Inhibition of Flag DLK (unknown origin) transfected in HEK293 cells assessed as reduction of phosphorylation of MKK4 at 0.1 to 10 uM incubated for 5 hrs measured by Western blot analysis; format: cell-based
T1 sequence (whole entry): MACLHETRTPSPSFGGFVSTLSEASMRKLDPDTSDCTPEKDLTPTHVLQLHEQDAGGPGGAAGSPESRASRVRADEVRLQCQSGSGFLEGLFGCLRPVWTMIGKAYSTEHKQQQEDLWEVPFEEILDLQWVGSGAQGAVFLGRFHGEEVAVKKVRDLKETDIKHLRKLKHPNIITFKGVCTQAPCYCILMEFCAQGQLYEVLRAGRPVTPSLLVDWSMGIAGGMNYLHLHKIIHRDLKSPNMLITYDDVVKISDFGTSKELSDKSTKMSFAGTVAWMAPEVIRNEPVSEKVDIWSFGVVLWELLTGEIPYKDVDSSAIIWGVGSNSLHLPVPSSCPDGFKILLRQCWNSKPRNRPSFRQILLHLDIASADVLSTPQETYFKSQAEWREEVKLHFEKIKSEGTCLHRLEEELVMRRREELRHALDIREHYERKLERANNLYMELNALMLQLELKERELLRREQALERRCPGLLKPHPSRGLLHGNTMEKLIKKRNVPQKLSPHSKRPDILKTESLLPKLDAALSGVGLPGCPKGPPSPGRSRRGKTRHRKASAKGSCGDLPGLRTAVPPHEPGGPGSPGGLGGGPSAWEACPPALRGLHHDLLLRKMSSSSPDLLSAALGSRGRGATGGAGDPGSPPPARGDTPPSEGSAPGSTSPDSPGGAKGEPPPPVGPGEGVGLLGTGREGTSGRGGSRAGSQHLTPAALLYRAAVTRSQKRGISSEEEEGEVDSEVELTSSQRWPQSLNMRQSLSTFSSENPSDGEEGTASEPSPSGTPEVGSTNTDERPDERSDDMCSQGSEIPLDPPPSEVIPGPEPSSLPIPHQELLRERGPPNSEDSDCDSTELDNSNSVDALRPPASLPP
Method in brief: (§6)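 HEK293 cells were transfected with Flag-tagged DLK, with kinase-dead DLK K152A as comparator, 24 h before compound addition. Cells were then exposed to compound for 5 h. Phospho-MKK4, phospho-MKK7, phospho-JNK and phospho-c-Jun were probed.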

[16] = target: Protein kinase C beta type (Homo sapiens) (UniProt P05771); assay: Inhibition of PKCbeta1 (unknown origin) at 1 uM by FRET method; method in brief: as §2
[17] = target: Fibroblast growth factor receptor 1 (Homo sapiens) (UniProt P11362); assay: Inhibition of FGFR1 (unknown origin) at 1 uM by FRET method; method in brief: as §4
[18] = target: Mitogen-activated protein kinase kinase kinase 11 (Homo sapiens, UniProt Q16584); assay: Inhibition of MLK3 (unknown origin) by FRET method; method in brief: as §3
[19] = target: Serine/threonine-protein kinase Chk1 (Homo sapiens) (UniProt O14757); assay: Inhibition of CHK1 (unknown origin) at 1 uM by FRET method; method in brief: as §4
[20] = target: Myotonin-protein kinase (Homo sapiens) (UniProt Q09013); assay: Inhibition of DMPK (unknown origin) at 1 uM by FRET method; method in brief: as §4
[21] = target: T1, Mitogen-activated protein kinase kinase kinase 12 (Homo sapiens); assay: Inhibition of Flag DLK (unknown origin) transfected in HEK293 cells assessed as reduction of phosphorylation of MKK7 at 0.1 to 10 uM incubated for 5 hrs measured by Western blot analysis; format: cell-based; method in brief: as §6

Ribosomal protein S6 kinase beta-1 (Homo sapiens), sequence (P23443 whole entry, looked up): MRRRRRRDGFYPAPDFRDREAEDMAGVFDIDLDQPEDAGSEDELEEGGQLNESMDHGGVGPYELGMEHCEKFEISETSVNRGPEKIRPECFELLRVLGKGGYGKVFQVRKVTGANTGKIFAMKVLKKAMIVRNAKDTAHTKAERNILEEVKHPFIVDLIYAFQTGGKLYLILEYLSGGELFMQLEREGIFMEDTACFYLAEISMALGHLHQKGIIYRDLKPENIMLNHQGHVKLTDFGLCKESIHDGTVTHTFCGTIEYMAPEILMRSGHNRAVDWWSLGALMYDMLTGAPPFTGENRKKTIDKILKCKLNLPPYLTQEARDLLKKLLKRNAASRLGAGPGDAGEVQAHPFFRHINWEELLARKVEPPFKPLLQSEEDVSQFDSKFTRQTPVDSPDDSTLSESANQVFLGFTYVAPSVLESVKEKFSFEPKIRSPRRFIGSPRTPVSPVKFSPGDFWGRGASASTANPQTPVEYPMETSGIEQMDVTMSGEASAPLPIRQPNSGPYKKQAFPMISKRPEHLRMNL
Serine/threonine-protein kinase Chk1 (Homo sapiens), sequence (O14757 whole entry): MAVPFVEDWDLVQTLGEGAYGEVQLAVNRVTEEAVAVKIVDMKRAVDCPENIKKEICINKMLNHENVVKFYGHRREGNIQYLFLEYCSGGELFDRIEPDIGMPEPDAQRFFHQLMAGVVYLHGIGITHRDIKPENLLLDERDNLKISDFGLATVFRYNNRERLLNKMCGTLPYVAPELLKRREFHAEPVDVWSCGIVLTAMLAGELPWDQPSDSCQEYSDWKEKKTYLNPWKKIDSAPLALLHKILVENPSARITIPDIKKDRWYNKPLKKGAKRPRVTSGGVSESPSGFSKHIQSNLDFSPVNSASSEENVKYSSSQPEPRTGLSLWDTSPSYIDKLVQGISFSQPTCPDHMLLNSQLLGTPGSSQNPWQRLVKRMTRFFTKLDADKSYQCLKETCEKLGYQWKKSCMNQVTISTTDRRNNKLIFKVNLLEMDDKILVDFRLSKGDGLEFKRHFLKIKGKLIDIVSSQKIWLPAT
Phosphorylase b kinase gamma catalytic chain, liver/testis isoform (Homo sapiens), sequence (P15735 whole entry, canonical isoform): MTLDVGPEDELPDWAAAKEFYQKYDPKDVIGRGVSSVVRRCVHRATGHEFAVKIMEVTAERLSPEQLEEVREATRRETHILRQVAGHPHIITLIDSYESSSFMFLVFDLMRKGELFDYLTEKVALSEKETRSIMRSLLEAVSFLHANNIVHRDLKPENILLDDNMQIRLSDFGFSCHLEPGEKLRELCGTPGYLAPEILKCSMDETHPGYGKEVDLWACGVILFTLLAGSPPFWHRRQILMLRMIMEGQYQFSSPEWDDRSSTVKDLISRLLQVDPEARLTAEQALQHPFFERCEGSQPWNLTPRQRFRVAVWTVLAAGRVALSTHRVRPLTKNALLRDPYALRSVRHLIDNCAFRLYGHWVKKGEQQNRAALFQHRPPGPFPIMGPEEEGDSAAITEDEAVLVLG
Protein kinase C beta type (Homo sapiens), sequence (P05771 2-671 limits assumed): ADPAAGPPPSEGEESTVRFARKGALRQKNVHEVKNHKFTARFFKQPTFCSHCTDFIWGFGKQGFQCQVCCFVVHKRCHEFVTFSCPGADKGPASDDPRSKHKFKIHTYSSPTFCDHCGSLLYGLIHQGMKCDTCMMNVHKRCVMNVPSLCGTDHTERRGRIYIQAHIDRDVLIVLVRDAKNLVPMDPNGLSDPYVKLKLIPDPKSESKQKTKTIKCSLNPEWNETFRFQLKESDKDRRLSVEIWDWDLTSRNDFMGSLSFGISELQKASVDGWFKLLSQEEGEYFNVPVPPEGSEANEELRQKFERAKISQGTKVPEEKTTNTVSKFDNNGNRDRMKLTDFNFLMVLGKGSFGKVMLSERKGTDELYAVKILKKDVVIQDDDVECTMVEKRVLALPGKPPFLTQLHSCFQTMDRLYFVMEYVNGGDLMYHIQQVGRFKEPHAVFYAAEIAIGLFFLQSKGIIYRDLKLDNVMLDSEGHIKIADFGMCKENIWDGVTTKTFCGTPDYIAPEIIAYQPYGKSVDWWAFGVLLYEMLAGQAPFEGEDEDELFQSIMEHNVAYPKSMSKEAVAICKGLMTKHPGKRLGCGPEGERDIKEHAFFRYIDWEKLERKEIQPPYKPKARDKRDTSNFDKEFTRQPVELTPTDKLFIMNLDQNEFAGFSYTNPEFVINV
Rho-associated protein kinase 1 (Homo sapiens), sequence (Q13464 2-1354 limits assumed): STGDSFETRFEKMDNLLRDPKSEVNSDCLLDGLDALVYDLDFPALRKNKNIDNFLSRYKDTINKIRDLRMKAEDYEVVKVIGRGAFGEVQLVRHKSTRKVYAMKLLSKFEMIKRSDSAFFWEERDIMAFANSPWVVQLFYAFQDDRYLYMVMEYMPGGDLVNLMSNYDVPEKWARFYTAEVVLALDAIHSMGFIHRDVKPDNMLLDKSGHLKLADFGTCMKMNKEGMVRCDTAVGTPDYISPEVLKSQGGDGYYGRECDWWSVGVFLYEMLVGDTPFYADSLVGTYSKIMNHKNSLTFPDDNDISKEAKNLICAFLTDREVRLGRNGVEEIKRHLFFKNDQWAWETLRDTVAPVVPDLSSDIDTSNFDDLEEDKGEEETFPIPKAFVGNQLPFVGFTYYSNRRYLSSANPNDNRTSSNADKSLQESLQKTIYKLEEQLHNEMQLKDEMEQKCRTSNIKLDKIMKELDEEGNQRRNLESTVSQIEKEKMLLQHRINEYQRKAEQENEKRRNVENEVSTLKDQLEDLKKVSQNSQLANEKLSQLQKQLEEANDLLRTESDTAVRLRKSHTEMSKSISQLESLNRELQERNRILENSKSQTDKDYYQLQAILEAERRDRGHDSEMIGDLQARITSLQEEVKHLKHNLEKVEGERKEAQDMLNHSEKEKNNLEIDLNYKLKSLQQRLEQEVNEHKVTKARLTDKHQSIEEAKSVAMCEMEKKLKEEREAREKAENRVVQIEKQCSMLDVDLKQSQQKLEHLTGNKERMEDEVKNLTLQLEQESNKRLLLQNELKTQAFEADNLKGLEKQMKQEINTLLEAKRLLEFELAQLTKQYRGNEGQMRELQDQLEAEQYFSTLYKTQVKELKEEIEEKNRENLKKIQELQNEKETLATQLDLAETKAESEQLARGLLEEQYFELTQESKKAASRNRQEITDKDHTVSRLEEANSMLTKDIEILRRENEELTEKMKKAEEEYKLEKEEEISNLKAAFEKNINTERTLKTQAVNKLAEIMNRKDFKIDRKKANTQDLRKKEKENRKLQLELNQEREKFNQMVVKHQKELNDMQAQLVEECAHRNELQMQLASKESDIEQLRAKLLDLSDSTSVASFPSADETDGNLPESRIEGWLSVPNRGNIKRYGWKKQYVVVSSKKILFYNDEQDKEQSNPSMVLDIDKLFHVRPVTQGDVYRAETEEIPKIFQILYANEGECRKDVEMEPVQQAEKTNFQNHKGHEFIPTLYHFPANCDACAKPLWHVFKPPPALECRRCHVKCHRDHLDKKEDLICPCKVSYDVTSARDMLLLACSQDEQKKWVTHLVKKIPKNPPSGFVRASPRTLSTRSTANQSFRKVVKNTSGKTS
Mitogen-activated protein kinase kinase kinase 11, sequence (Q16584 whole entry): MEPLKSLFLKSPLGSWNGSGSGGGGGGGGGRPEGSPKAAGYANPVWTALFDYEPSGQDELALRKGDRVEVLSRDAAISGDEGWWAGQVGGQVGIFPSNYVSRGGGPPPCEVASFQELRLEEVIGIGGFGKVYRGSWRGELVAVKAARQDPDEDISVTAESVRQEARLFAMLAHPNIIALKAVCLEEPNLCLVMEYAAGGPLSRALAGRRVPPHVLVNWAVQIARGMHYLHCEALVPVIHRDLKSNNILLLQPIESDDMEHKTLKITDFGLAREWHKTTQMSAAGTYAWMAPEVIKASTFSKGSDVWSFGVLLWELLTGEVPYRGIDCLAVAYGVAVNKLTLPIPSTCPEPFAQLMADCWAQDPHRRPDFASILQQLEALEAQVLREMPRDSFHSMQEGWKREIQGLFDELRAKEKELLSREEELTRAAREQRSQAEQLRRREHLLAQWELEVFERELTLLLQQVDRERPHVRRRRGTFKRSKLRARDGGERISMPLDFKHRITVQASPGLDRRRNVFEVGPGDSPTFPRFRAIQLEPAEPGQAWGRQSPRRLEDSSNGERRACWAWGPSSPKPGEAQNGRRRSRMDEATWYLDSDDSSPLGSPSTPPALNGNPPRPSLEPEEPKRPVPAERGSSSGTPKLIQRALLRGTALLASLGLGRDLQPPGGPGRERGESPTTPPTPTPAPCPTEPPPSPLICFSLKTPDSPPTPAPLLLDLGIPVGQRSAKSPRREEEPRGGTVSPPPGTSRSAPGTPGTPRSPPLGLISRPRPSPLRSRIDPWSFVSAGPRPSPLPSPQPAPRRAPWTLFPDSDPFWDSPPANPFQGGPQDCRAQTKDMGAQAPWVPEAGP
Cyclin-dependent kinase 1/cyclin B1 (Homo sapiens), sequence (P06493 whole entry, looked up): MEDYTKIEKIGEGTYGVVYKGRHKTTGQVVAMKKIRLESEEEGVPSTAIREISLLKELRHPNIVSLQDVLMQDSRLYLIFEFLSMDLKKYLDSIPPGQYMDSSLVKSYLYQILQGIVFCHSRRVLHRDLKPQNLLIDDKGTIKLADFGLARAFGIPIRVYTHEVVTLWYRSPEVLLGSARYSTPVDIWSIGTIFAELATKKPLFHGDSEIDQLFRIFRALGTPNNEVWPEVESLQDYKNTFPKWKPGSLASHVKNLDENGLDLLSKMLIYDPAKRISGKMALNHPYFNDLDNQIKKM
Cyclin-dependent kinase 1/cyclin B1 (Homo sapiens), sequence (P14635 whole entry, looked up): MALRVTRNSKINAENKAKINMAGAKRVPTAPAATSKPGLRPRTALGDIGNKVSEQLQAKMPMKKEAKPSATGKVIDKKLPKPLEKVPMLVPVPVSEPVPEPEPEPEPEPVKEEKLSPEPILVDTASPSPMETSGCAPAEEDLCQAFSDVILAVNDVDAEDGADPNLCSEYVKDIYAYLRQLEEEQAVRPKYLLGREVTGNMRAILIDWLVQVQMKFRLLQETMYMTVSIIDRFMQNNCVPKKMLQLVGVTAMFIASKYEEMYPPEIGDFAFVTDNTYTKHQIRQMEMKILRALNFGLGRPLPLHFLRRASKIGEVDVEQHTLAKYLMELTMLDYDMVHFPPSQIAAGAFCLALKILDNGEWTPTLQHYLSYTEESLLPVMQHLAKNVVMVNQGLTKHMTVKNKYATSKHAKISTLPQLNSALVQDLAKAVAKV

CL free (Rattus norvegicus [1]): 327 mL/min/kg
inhibition [2]: -1.9%
pIC50 [3]: < 5.00
inhibition [4]: 1%
AUC(0-t) at 6 h [5]: 15.8 µM·h
inhibition [6]: 1.8%
half-life [7]: 1.7 h
Papp A→B at 5 µM (human MDR1): 8.8 ×10⁻⁶ cm/s
Cmax [8]: 5.9 µM
inhibition [9]: -3%
inhibition [10]: 0.8%
inhibition [11]: 37%
inhibition [12]: 2.1%
fAUC/dose (Rattus norvegicus [13]): 0.03 kg·h/L
inhibition [14]: 13.5%
inhibition [15]: Active
inhibition [16]: 15.9%
inhibition [17]: 0.3%
pIC50 [18]: < 5.00
inhibition [19]: -2.3%
inhibition [20]: 12%
inhibition [21]: Active
Compound: N#Cc1ccnc(Nc2cc(C3CCN(C4COC4)CC3)n(C3CCCC3)n2)c1
